Assay [1] relates to Trypanosoma cruzi. Description: Trypanocidal activity against Trypanosoma cruzi Y trypomastigotes infected in mouse macrophage at 32 uM. The assay is classed as functional. The method in brief: (§1)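 Trypomastigotes were harvested from mouse macrophage cultures, about 2 × 10^6 parasites/mL, in RPMI 1640 in 96-well plates. Compounds were dissolved in DMSO and diluted in blood to final 2.0, 8.0 and 32.0 µM, with 1% DMSO. Plates were incubated at 4 °C, and percent lysis was read by MTT colorimetry, in triplicate. Negative control: infected blood plus DMSO.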

The test system of assay [2] is Trypanosoma cruzi. Description: Antitrypanosomal activity against Trypanosoma cruzi Y trypomastigotes infected in mouse macrophage. The assay is classed as functional, organism-based. The method in brief: as §1
For assay [3], the system named is Trypanosoma cruzi. Description: Trypanocidal activity against Trypanosoma cruzi Y trypomastigotes infected in mouse macrophage at 8 uM. The format is functional. The method, boiled down:
as §1

The test system of assay [4] is Trypanosoma cruzi. Description: Trypanocidal activity against Trypanosoma cruzi Y trypomastigotes infected in mouse macrophage at 2 uM. The assay is classed as functional. The method in brief:
as §1

Assay [5] concerns Trypanosoma cruzi. Description: Trypanocidal activity against Trypanosoma cruzi Y trypomastigotes infected in mouse macrophage at 250 ug/ml. The format is functional, organism-based. The method in brief:
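Positive-control wells had gentian violet at 250 µg/mL against trypomastigotes from mouse macrophage cultures, about 2 × 10^6 parasites/mL, in RPMI 1640 in blood. Incubation was at 4 °C, and percent lysis was measured by MTT colorimetric method, in triplicate.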

SMILES strings stand for the structures.

As to `COc1ccc([C@H]2O[C@H](c3ccc(OC)c(OC)c3)[C@@H](C)[C@H]2C)cc1OC` [GANSCHISANDRINE], the Activity with Trypanosoma cruzi [1] is reported as 55.6%; in the assay on Trypanosoma cruzi [3], 49.2%; with Trypanosoma cruzi [4] it was 36.5%. Further, the 50% inhibitory concentration (IC50) (usually the concentration that inhibits the measured activity by half) in the assay on Trypanosoma cruzi [2] is 12.2 µM.
Take `COc1ccc([C@@H]2O[C@H](c3ccc4c(c3)OCO4)[C@@H](C)[C@H]2C)cc1OC` [MACHILIN G]: the Activity with Trypanosoma cruzi [1] worked out at 94%; in the assay with Trypanosoma cruzi [3], 53.6%; with Trypanosoma cruzi [4], 54.8%. In addition, half-maximal inhibition in the assay on Trypanosoma cruzi [2] (IC50) was put at 2.2 µM.
For the compound `COc1cc([C@H]2O[C@@H](c3ccc(OC)c(OC)c3)[C@@H](C)[C@@H]2C)ccc1O` [ARISTOLIGNIN], the values for the Activity with Trypanosoma cruzi [1], in the assay on Trypanosoma cruzi [3] and in the assay with Trypanosoma cruzi [4] were 47.6%, 46.8% and 34.2%, respectively. Besides, it took 34.8 µM to reach half-maximal inhibition in the assay with Trypanosoma cruzi [2] (IC50).
On the same counts, the results for `COc1ccc([C@@H]2O[C@H](c3ccc4c(c3)OCO4)[C@@H](C)[C@@H]2C)cc1OC` [CALOPIPTIN] are 60.3%, 49.2%, 21.4% and 12.6 µM.
On the same counts, the results for `COc1cc([C@H]2O[C@@H](c3ccc(O)c(OC)c3)[C@H](C)[C@@H]2C)ccc1O` [NECTANDRIN B] are 48%, 25%, 23% and 47.3 µM.
For `CN(C)c1ccc(C(=C2C=CC(=[N+](C)C)C=C2)c2ccc(N(C)C)cc2)cc1` [GENTIAN VIOLET], in the assay on Trypanosoma cruzi [5], the half-inhibitory concentration (IC50) was determined as 76 µM.
As to `COc1ccc([C@H]2O[C@@H](c3ccc(OC)c(OC)c3)[C@H](C)[C@@H]2C)cc1OC` [GALGRAVIN], the Activity in the assay with Trypanosoma cruzi [1] is recorded as 59.9%; with Trypanosoma cruzi [3], 56.3%; with Trypanosoma cruzi [4] it was 44%. The IC50 with Trypanosoma cruzi [2] was found to be 4.4 µM.
In the case of `COc1cc([C@H]2O[C@@H](c3ccc(OC)c(OC)c3)[C@H](C)[C@@H]2C)ccc1O` [NECTANDRIN A], the values for the Activity in the assay with Trypanosoma cruzi [1], in the assay on Trypanosoma cruzi [3] and with Trypanosoma cruzi [4] were 18%, 13.5% and 10.2%, respectively. Further, the IC50 in the assay on Trypanosoma cruzi [2] came out at 17400 µM.

(Values after ChEMBL document CHEMBL1146457, “Tetrahydrofuran lignans from Nectandra megapotamica with trypanocidal activity” (J Nat Prod, 2004).)
